The text below walks through data of ChEMBL document CHEMBL1255220, “Synthesis and antitumor effect in vitro and in vivo of substituted 1,3-dihydroindole-2-ones” (J Med Chem, 2010).

One data set deals with MCF7. In words: Cytotoxicity against human MCF7 cells after 72 hrs by WST-1 assay. The data set is classed as functional, cell-based. The method, boiled down:
(§1)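 Cells seeded at 3×10³/well; next day serially diluted compound added in triplicate; 72 h at 37 °C, 5% CO₂. Viable cells measured with WST-1 reagent (1 h), absorbance 450 nm minus 690 nm reference. IC50 is mean ± SD of at least two experiments run in triplicate. MCF-7 grown in DMEM, PC3 in RPMI, each with 10% serum.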
In general terms: Tetrazolium dyes change colour on reduction, which living cells bring about.

Data set [1] relates to PC-3. In words: Cytotoxicity against human PC3 cells after 72 hrs by WST-1 assay. The data set is classed as functional, cell-based. In a few lines:
as §1

Data set [2] is described as follows: AUC in mouse at 5 mg/kg, iv. The data set is classed as ADME, organism-based. Details: dose 5 mg/kg, route intravenous. The note with it: plasma. The method, boiled down: (§2)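 Compound given as single iv dose to mice or rats. Plasma samples prepared by protein precipitation with acetonitrile containing 1 μg/mL internal standard (3:1 v/v). Analysed by UPLC-MS/MS on a C18 reversed-phase column at 40 °C with an acetonitrile–0.05% formic acid gradient. Half-life and AUC (h ng/mL) derived from the plasma levels.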

Data set [3] can be described thus: Half life in mouse at 5 mg/kg, iv. The data set is classed as ADME, organism-based. Details: dose 5 mg/kg, route intravenous. The note with it: in vivo. The method, boiled down: as §2
Data set [4] can be described thus: Half life in rat at 2.5 mg/kg, iv. The data set is classed as ADME, organism-based. Details: dose 2.5 mg/kg, route intravenous. The note with it: in vivo. In a few lines:
as §2

A short description of data set [5]: AUC in rat at 2.5 mg/kg, iv. The data set is classed as ADME, organism-based. Details: dose 2.5 mg/kg, route intravenous. The note with it: plasma. The method, boiled down:
as §2

Data set [6] relates to PC-3. In words: Antitumor activity against human PC3 cells xenografted in sc dosed NMRI mouse assessed as tumor regression dose. The data set is classed as functional. The method, boiled down:
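1e7 PC3 cells (grown in RPMI + 10% FBS) in PBS/Matrigel 1:1 injected sc into female NMRI nude mice or female NIH-RNU nude rats. Compound dosed iv three times per week. Tumour regression dose recorded. Rat effective doses were estimated from mouse xenografts using a 0.5 mouse-to-rat conversion factor.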

The nature of data set [7]: Therapeutic index, ratio of MTD in rat to ED50 for antitumor activity against human PC3 cells xenografted in rat. The data set is classed as cell-based, PC-3. The conditions noted are these: in vivo, read-out: TI. The method, boiled down: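 PC3 human prostate cancer cells (1e7, grown in RPMI + 10% FBS, suspended in PBS + Matrigel) were implanted sc in female nude rats (NIHRNU-M) or nude mice (NMRI/nude), with iv dosing 3×/week. Rat MTD came from a single iv dose. Effective rat doses were estimated from mouse xenografts using a mouse-to-rat conversion factor of 0.5. Index = rat toxic dose / rat effective dose.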
A general note: Xenograft models place foreign cells or tissue in a host animal.

Data set [8] in a line: Half life in rat at 5 mg/kg, iv. The data set is classed as ADME, organism-based. Details: dose 5 mg/kg, route intravenous. The note with it: in vivo. In a few lines:
as §2

A short description of data set [9]: AUC in rat at 5 mg/kg, iv. The data set is classed as ADME, organism-based. Also on record: dose 5 mg/kg, route intravenous. The conditions noted are these: plasma. The method, boiled down:
as §2

A short description of data set [10]: Toxicity in iv dosed rat assessed as maximum tolerated dose. The conditions noted are these: in vivo.

Molecules are shown by their SMILES.

A word on the IC50: it is the concentration needed to halve the response being measured. A lower IC50 goes with higher potency. Turning to `CCCCCOc1ccc(C2(c3ccc(O)cc3)C(=O)Nc3c2ccc(F)c3F)cc1` (racemic), the IC50 in the data set on MCF7 (Homo sapiens, MCF7, 72 h) was above 1000 nM; with PC-3 [1] (Homo sapiens, PC-3, 72 h), above 1000 nM.

Take `COc1ccc(C2(c3cccc(O)c3)C(=O)Nc3c2ccc(F)c3F)cc1` (racemic): the IC50 came to 196 nM with MCF7 (Homo sapiens, MCF7, 72 h) and 145 nM in the data set on PC-3 [1] (Homo sapiens, PC-3, 72 h).

Turning to `O=C1Nc2c(ccc(F)c2F)C1(c1ccc(O)cc1)c1ccc(F)c(F)c1` (racemic), the IC50 was determined as 7.8 nM in the data set with MCF7 (Homo sapiens, MCF7, 72 h) and 19 nM with PC-3 [1] (Homo sapiens, PC-3, 72 h).

Broadly, the AUC is the area under the concentration-time curve, a measure of exposure. High values mean high exposure, low ones low exposure. The term half-life denotes how long it takes for the measured level to halve. Regarding `O=C1Nc2c(ccc(F)c2F)C1(c1ccc(O)cc1)c1cccs1` (racemic), the IC50 with MCF7 (Homo sapiens, MCF7, 72 h) came to 82 nM; in the data set with PC-3 [1] (Homo sapiens, PC-3, 72 h), 0.3 nM. Also, the area under the curve (AUC) in data set [2] is 395 ng·h/mL; in [5] it was 2630 ng·h/mL. Moreover, the half-life in [3] was 0.4 h; in data set [4], 0.7 h.

As to `O=C1Nc2c(ccc(F)c2F)C1(c1ccncc1)c1ccc(O)cc1` (racemic), the concentration for half-maximal inhibition (IC50) was 37 nM with MCF7 (Homo sapiens, MCF7, 72 h) and 110 nM in the data set on PC-3 [1] (Homo sapiens, PC-3, 72 h).

Regarding `O=C1Nc2c(ccc(F)c2F)C1(c1ccc(O)cc1)c1cccnc1` (racemic), the IC50 with MCF7 (Homo sapiens, MCF7, 72 h) was 63 nM; in the data set with PC-3 [1] (Homo sapiens, PC-3, 72 h) it was above 1000 nM.

As to `CCCC1(c2ccc(O)cc2)C(=O)Nc2c1ccc(F)c2F` (racemic), the IC50 in the data set on MCF7 (Homo sapiens, MCF7, 72 h) is above 1000 nM; with PC-3 [1] (Homo sapiens, PC-3, 72 h), above 1000 nM.

On to `CCCCCC1(c2ccc(O)cc2)C(=O)Nc2c1ccc(F)c2F` (racemic), for which the 50% inhibitory concentration (IC50) with MCF7 (Homo sapiens, MCF7, 72 h) worked out at 96 nM; in the data set with PC-3 [1] (Homo sapiens, PC-3, 72 h), 1.1 nM.

As for `O=C1Nc2c(ccc(F)c2F)C1(c1ccc(O)cc1)C1CCCC1` (racemic), the IC50 in the data set with MCF7 (Homo sapiens, MCF7, 72 h) worked out at 12 nM; in the data set on PC-3 [1] (Homo sapiens, PC-3, 72 h) it was 8.2 nM. Besides, the AUC was determined as 1850 ng·h/mL in data set [2] and 2400 ng·h/mL in [5]. In addition, the figures for the half-life in data set [3] and in data set [4] were 3.7 h and 1.1 h, respectively.

A word on the MTD: it is the highest dose tested that stayed within the study's limit of toxicity. Consider `O=C1Nc2c(ccc(F)c2F)C1(c1ccc(O)cc1)C1CCCCCC1` (racemic), for which the IC50 with MCF7 (Homo sapiens, MCF7, 72 h) came out at 1.2 nM; in the data set on PC-3 [1] (Homo sapiens, PC-3, 72 h) it was 12 nM. Also, the Activity with PC-3 [6] came out at 10 mg/kg. Moreover, the selectivity ratio in data set [7] was 8. The AUC in data set [2] turned out to be 694 ng·h/mL; in [9] it was 2290 ng·h/mL. Further, the values for the half-life in data set [3] and in data set [8] were 1.3 h and 2.1 h, respectively. In data set [10], the MTD is above 40 mg/kg.

Regarding `O=C1Nc2c(ccc(F)c2F)C1(c1ccc(O)cc1)C1CCCCCCC1` (racemic), the IC50 in the data set with MCF7 (Homo sapiens, MCF7, 72 h) is above 1000 nM; in the data set on PC-3 [1] (Homo sapiens, PC-3, 72 h) it was above 1000 nM.

With `O=C1Nc2c(ccc(F)c2F)C1(CC1CCCCC1)c1ccc(O)cc1` (racemic), the IC50 is 102 nM with MCF7 (Homo sapiens, MCF7, 72 h) and above 1000 nM in the data set on PC-3 [1] (Homo sapiens, PC-3, 72 h).

With `O=C1Nc2c(ccc(F)c2F)C1(Cc1ccccc1)c1ccc(O)cc1` (racemic), the IC50 was above 1000 nM in the data set with MCF7 (Homo sapiens, MCF7, 72 h) and above 1000 nM in the data set with PC-3 [1] (Homo sapiens, PC-3, 72 h).

Take `O=C1Nc2ccccc2C1(c1ccc(O)cc1)c1ccc(F)cc1` (racemic): the 50% inhibitory concentration (IC50) in the data set with MCF7 (Homo sapiens, MCF7, 72 h) is 28 nM; in the data set with PC-3 [1] (Homo sapiens, PC-3, 72 h) it was above 1000 nM.

Take `O=C1Nc2ccccc2C1(c1ccc(O)cc1)C1CCCCCC1` (racemic): the IC50 was 247 nM in the data set on MCF7 (Homo sapiens, MCF7, 72 h) and above 1000 nM with PC-3 [1] (Homo sapiens, PC-3, 72 h).

For `Cc1cccc2c1NC(=O)C2(c1ccc(O)cc1)C1CCCCCC1` (racemic), the half-maximal inhibitory concentration (IC50) in the data set with MCF7 (Homo sapiens, MCF7, 72 h) was above 1000 nM; in the data set with PC-3 [1] (Homo sapiens, PC-3, 72 h), above 1000 nM.

For the molecule `COc1ccc(C2(c3ccc(O)cc3)C(=O)Nc3c2ccc(F)c3F)cc1` (stereo in doubt; form 1), the 50% inhibitory concentration (IC50) with MCF7 (mcf7) was 2.1 nM; in the data set with PC-3 [1] (pc-3) it was 2 nM.

Turning to `O=C1Nc2c(ccc(F)c2F)C1(c1ccc(O)cc1)C1CCCCC1` (stereo in doubt; form 1), the half-inhibitory concentration (IC50) in the data set with MCF7 (mcf7) was 18 nM; in the data set with PC-3 [1] (pc-3) it was 9.2 nM.

On to `COc1ccc(C2(c3ccc(O)cc3)C(=O)Nc3c2ccc(F)c3F)cc1` (stereo in doubt; form 2), for which the half-inhibitory concentration (IC50) in the data set with MCF7 (mcf7) and in the data set with PC-3 [1] (pc-3) was above 1000 nM in each case.

`O=C1Nc2c(ccc(F)c2F)C1(c1ccc(O)cc1)C1CCCCC1` (stereo in doubt; form 2): the IC50 with MCF7 (mcf7) and in the data set with PC-3 [1] (pc-3) was above 1000 nM throughout.
